Active and inactive are the calls of the source. The calls are words filed in the database; no cut-off is given here.
Legend:
[1] = target: T1, Sodium/glucose cotransporter 2 (Mus musculus, UniProt Q923I7); experiment: Inhibition of mouse SGLT2-mediated [14C]alpha-methylglucopyranoside uptake by cell based assay
T1 sequence (Q923I7 whole entry): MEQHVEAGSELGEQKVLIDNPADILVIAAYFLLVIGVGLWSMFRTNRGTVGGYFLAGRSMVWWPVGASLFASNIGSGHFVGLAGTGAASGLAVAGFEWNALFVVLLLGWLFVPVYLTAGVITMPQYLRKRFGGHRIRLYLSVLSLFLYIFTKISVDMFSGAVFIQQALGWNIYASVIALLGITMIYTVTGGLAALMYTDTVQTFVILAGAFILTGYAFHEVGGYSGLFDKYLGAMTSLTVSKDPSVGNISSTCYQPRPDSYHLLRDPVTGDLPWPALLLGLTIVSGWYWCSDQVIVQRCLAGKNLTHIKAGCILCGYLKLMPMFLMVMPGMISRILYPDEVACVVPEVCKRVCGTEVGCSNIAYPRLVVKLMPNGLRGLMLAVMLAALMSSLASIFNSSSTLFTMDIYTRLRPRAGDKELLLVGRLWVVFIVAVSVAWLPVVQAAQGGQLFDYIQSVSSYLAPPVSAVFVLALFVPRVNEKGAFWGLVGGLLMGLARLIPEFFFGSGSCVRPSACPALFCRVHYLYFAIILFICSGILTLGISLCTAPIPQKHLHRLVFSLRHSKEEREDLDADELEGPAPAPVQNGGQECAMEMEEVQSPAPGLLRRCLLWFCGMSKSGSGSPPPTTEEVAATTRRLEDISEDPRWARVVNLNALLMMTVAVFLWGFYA

[2] = target: T2, Sodium/glucose cotransporter 2 (Homo sapiens, UniProt P31639); experiment: Inhibition of human SGLT2 expressed in HEK293 cells assessed as inhibition of [14C]alpha-methylglucopyranoside uptake; type: cell-based
T2 sequence (P31639 whole entry): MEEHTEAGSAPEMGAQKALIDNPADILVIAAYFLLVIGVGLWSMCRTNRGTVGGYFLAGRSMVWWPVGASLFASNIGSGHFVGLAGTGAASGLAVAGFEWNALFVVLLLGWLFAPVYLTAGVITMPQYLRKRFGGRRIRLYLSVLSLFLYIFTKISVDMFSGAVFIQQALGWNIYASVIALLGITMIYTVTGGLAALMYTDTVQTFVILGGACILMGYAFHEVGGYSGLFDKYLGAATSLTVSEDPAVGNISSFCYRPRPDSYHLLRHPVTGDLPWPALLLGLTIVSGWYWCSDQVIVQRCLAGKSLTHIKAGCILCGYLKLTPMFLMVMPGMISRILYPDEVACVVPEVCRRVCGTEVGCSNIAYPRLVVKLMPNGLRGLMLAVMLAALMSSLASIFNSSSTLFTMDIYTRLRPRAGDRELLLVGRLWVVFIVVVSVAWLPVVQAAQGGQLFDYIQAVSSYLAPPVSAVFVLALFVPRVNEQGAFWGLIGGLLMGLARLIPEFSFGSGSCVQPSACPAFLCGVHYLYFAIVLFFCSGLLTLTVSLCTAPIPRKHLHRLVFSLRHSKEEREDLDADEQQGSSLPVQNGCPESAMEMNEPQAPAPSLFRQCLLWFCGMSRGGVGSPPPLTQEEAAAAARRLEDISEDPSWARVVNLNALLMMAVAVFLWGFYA
In short: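 Cells stably expressing human SGLT2 were used to measure sodium-coupled uptake of [14C]α-methylglucopyranoside, a metabolically stable SGLT-specific glucose analogue. Uptake was measured across increasing compound concentrations, and IC50 was derived from the inhibition of uptake.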

Mus musculus [3] = experiment: Induction of glucosuria in high fat diet induced obese albino C57 mouse at 30 mg/kg, po administered as single administration measured after 24 hrs by glucose excretion assay; type: functional, organism-based; set-up: dose 30 mg/kg
In short: (§1)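 DIO mice received one dose, either by oral gavage or as a dietary admixture. Urinary glucose excretion was then followed past 24 h, n = 6.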

Mus musculus [4] = experiment: Induction of glucosuria in high fat diet induced obese albino C57 mouse at 75 mg/kg, po administered as single administration measured after 24 hrs by glucose excretion assay; type: functional, organism-based; set-up: dose 75 mg/kg; in short: as §1
Mus musculus [5] = experiment: Induction of glucosuria in high fat diet induced obese albino C57 mouse at 259 mg/kg administered daily through diet for 4 consecutive days by glucose excretion assay; type: functional, organism-based; set-up: dose 259 mg/kg
In short: (§2)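 DIO mice received the compound as a dietary admixture for 4 consecutive days. Average daily intakes were 8, 26, 77 and 259 mg/kg. Urinary glucose excretion was measured each day, n = 6.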

Mus musculus [6] = experiment: Induction of glucosuria in high fat diet induced obese albino C57 mouse at 75 mg/kg administered through diet measured after 24 hrs by glucose excretion assay; type: functional, organism-based; set-up: dose 75 mg/kg; in short: as §1
Mus musculus [7] = experiment: Induction of glucosuria in high fat diet induced obese albino C57 mouse at 26 mg/kg administered daily through diet for 4 consecutive days by glucose excretion assay; type: functional, organism-based; set-up: dose 26 mg/kg; in short: as §2
Mus musculus [8] = experiment: Induction of glucosuria in high fat diet induced obese albino C57 mouse at 77 mg/kg administered daily through diet for 4 consecutive days by glucose excretion assay; type: functional, organism-based; set-up: dose 77 mg/kg; in short: as §2
Mus musculus [9] = experiment: Induction of glucosuria in high fat diet induced obese albino C57 mouse at 10 to 100 mg/kg, po administered as single administration measured after 17 hrs by glucose excretion assay; type: functional, organism-based
In short: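 Adult C57 diet-induced obese mice were given one oral gavage dose spanning 10 to 100 mg/kg. Urinary glucose excretion was measured over the first 17 h after dosing, n = 6 per group, with a vehicle-treated group included.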

Row | Compound | IC50 [1] | IC50 [2] | other results
1 | COC1O[C@@H](c2ccc(Cl)c(Cc3ccc(OC(=S)N(C)C)cc3)c2)[C@H](O)[C@@H](O)[C@@H]1O (mixture of isomers) | 330 nM | 740 nM | –
2 | CCOc1ccc(Cc2cc([C@@H]3OC(OCc4ccccc4)[C@@H](O)[C@H](O)[C@H]3O)ccc2Cl)cc1 (mixture of isomers) | 330 nM | 620 nM | –
3 | CCOc1ccc(Cc2cc([C@H]3OC(OC)[C@H](O)[C@@H](O)[C@@H]3O)ccc2Cl)cc1 (some centres undefined) | 9200 nM | > 30000 nM | –
4 | CCOc1ccc(Cc2cc([C@@H]3OC(OC)C[C@H](O)[C@H]3O)ccc2Cl)cc1 (mixture of isomers) | 14000 nM | > 30000 nM | –
5 | CCOc1ccc(Cc2cc([C@@H]3OC(OC)[C@@H](O)[C@H](O)[C@H]3O)ccc2Cl)cc1 (mixture of isomers; 7c) | – | – | Activity (Mus musculus [3]): Active; Activity (Mus musculus [4]): Active; Activity (Mus musculus [5]): Active; Activity (Mus musculus [6]): Active; Activity (Mus musculus [7]): Active; Activity (Mus musculus [8]): Active; Activity (Mus musculus [9]): Dose-dependent effect
6 | CCOc1ccc(Cc2cc([C@@H]3OC(OCCN(C)C)[C@@H](O)[C@H](O)[C@H]3O)ccc2Cl)cc1 (mixture of isomers) | 2200 nM | 3600 nM | –
7 | CCOc1ccc(Cc2cc([C@@H]3OC(OC)[C@@H](O)[C@H](O)[C@H]3O)ccc2Cl)cc1 (mixture of isomers; 7a) | – | – | Activity (Mus musculus [9]): Dose-dependent effect

Continued, in another order:

Row | IC50 [1] | IC50 [2] | Compound | other results
8 | 8 nM | 32 nM | COC1O[C@@H](c2ccc(Cl)c(Cc3ccc(O)cc3)c2)[C@H](O)[C@@H](O)[C@@H]1O (mixture of isomers) | –
9 | 60 nM | 150 nM | COC1O[C@@H](c2ccc(Cl)c(Cc3ccc(Oc4nccs4)cc3)c2)[C@H](O)[C@@H](O)[C@@H]1O (mixture of isomers) | –
10 | 57 nM | 100 nM | CCOc1ccc(C(=O)c2cc([C@@H]3OC(OC)[C@@H](O)[C@H](O)[C@H]3O)ccc2Cl)cc1 (single isomer, unassigned) | –
11 | 15 nM | 33 nM | CCOc1ccc(Cc2cc([C@@H]3OC(OC(C)C)[C@@H](O)[C@H](O)[C@H]3O)ccc2Cl)cc1 (stereo in doubt; 9b) | –
12 | 23 nM | 36 nM | CCOc1ccc(Cc2cc([C@@H]3OC(OCCO)[C@@H](O)[C@H](O)[C@H]3O)ccc2Cl)cc1 (mixture of isomers) | –
13 | 190 nM | 420 nM | CCOc1ccc(Cc2cc([C@@H]3OC(OC(C)C)[C@@H](O)[C@H](O)[C@H]3O)ccc2Cl)cc1 (mixture of isomers) | –
14 | 16 nM | 45 nM | COCCOc1ccc(Cc2cc([C@@H]3OC(OC)[C@@H](O)[C@H](O)[C@H]3O)ccc2Cl)cc1 (mixture of isomers) | –
15 | 220 nM | 600 nM | CCOc1ccc(Cc2cc([C@@H]3OC(OC)[C@H](F)[C@H](O)[C@H]3O)ccc2Cl)cc1 (mixture of isomers) | –

Reference: ChEMBL document CHEMBL1156071, “Novel L-xylose derivatives as selective sodium-dependent glucose cotransporter 2 (SGLT2) inhibitors for the treatment of type 2 diabetes” (J Med Chem, 2009)
